Compound activity from PubChem BioAssay.
A1 apoptosis 2: blocks A1, raising caspase activity. MEF A1-2A-BIM cells, caspase-Glo luminescence, 3 h; percent of clofoctol response, DMSO zero. caspase activation, % (concentration not given with the values). 24,000 tested, under 10 active. AID 2465; in the data active = caspase activation above about 5.9%; inconclusive = no clear call, values can overlap the other calls; inactive = below about 2.2%
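System: mouse embryonic fibroblasts co-expressing A1 and BIM (A1-2A-BIM), primed for A1 dependence; amount: 2500 cells/well; doses: 50 nL pinned compound; schedule: cells settled overnight, compound exposure 3 h at 37 °C, 5% CO2; detection: Caspase-Glo 3/7 luminescence, 1 h at room temperature; read-out: Caspase-3/7 activation, seen as rise in luminescence signal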
T cruzi HTS: intracellular Trypanosoma cruzi inhibition; hit rate 4.9% among 22,000; intracellular Trypanosoma cruzi in host cells, plate reader; activity score (inhibition), % at 5.01 µM; in the data active = activity score above about 55%; inconclusive = no clear call, values can overlap the other calls;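 note: parasites and compound incubated about four days before reading; 0% = median of neutral control wells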
INS-1E ATP HTS: INS-1E beta cell protection from cytokine death | AID 488910 | INS-1E cytokine-induced death, ATP luminescence, 48 h; normalised: neutral wells 0, positive control 100 | hit rate 0.1% among 20,000 | protection from cytokine-induced ATP loss, % at 10 µM;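 active = mean replicate protection from cytokine-induced ATP loss at least 50% and at least 75% of replicates each reaching 50%; inconclusive = meets only one of the two criteria, mean or replicate share; inactive = fails both the mean and replicate share criteria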
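Assay system: INS-1E rat insulinoma cells. Amount: 8000 cells per well. Medium: phenol-red-free RPMI with 5% fetal bovine serum. Reagent: IL-1β, TNF-α and IFN-γ cytokine mix. Doses: one compound concentration, pin transfer. Schedule: 48 h co-treatment, 10 min post-lysis read. Detection: CellTiter-Glo luminescence measuring cellular ATP.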
Starred values were filed as active, the others as inactive; ? = inconclusive; . = no result shown. The sample as a whole holds a higher share of hits than the screen did.

SMILES | A1 apoptosis 2 | T cruzi HTS | INS-1E ATP HTS
COC(=O)c1cn(CC(=O)N2CCN(C)CC2)nn1 | -0.8 | . | .
COc1ccc(NC(=O)N(C)C[C@H]2Oc3ccc(NC(=O)c4ccncc4)cc3C(=O)N([C@H](C)CO)C[C@H]2C)cc1 | -0.7 | -12.4 | 4.6
C[C@H](CO)N1C[C@H](C)[C@H](CN(C)Cc2ccc(Cl)c(Cl)c2)Oc2c(NC(=O)CCCCCC(=O)Nc3ccccc3N)cccc2C1=O | -1.3 | 65.9* | 14.8
O=C(CCCCC(=O)N/N=C/c1ccc(Br)o1)NO | -1.1 | . | .
C[C@H]1CN([C@@H](C)CO)C(=O)c2cc(NC(=O)Nc3ccc(C(F)(F)F)cc3)ccc2O[C@H]1CN(C)Cc1ccc2c(c1)OCO2 | . | 34.2* | .
C[C@@H]1CN([C@@H](C)CO)C(=O)c2cccc(NC(=O)C3CCCCC3)c2O[C@H]1CN(C)Cc1ccc(Oc2ccccc2)cc1 | . | 65.6* | -94.7
C[C@H]1CCCCO[C@H](CN(C)C(=O)Nc2ccccc2)[C@@H](C)CN([C@@H](C)CO)C(=O)c2cc(NC(=O)Nc3ccc(C(F)(F)F)cc3)ccc2O1 | 1.0 | . | .
C[C@H]1CN([C@@H](C)CO)C(=O)c2cccc(NC(=O)c3nc4ccccc4s3)c2O[C@H]1CN(C)Cc1ccc(-c2ccccc2)cc1 | -0.8 | 22.8 | -23.3
C[C@H]1CN([C@@H](C)CO)C(=O)c2cc(NS(=O)(=O)c3ccc(Cl)cc3)ccc2O[C@H]1CN(C)Cc1ccc(C(F)(F)F)cc1 | -0.5 | . | .
C[C@@H]1CN([C@@H](C)CO)C(=O)Cc2cc(NC(=O)NC3CCCCC3)ccc2O[C@@H]1CN(C)Cc1ccc(Oc2ccccc2)cc1 | . | 53.0 | -17.3
C[C@@H](O)[C@@H](O)[C@@H](O)C/C=N/NC(=O)c1ccccn1 | . | -3.1 | 22.3
[N-]=[N+]=NCc1ccccc1C[C@]1(C(=O)N2CCOCC2)N=C(c2ccc(OCCCO)cc2)O[C@H]1c1ccccc1 | 1.5 | . | .
C[C@@H]1CN([C@@H](C)CO)C(=O)c2cccc(N(C)C)c2O[C@H]1CN(C)S(=O)(=O)c1cn(C)cn1 | . | -5.7 | 5.6
C[C@@H]1CN([C@@H](C)CO)C(=O)c2cccc(NC(=O)CCCCCC(=O)Nc3ccccc3N)c2O[C@@H]1CN(C)S(=O)(=O)c1ccc(F)cc1 | 1.1 | 36.3 | -0.2
C[C@@H]1CN([C@H](C)CO)C(=O)c2cccc(NC(=O)c3ccncc3)c2O[C@H]1CN(C)CC1CC1 | 0.7 | 55.8* | 4.5
COc1ccc(CN(C)C[C@@H]2OCCCC[C@H](C)Oc3ccc(NC(=O)NC4CCCCC4)cc3C(=O)N([C@H](C)CO)C[C@H]2C)cc1 | 0.0 | . | .
Cc1cccc(CN(C)C[C@@H]2Oc3ncc(-c4cc5ccccc5o4)cc3C(=O)N([C@H](C)CO)C[C@@H]2C)c1 | -0.2 | 69.9* | .
C[C@H](CO)N1C[C@H](C)[C@@H](CN(C)Cc2ccc3c(c2)OCO3)Oc2c(NC(=O)CCCCCC(=O)Nc3ccccc3N)cccc2C1=O | -0.2 | 72.7* | 11.8
C[C@@H]1CCCCO[C@@H](CN(C)C(=O)Nc2ccc3c(c2)OCO3)[C@@H](C)CN([C@H](C)CO)C(=O)c2cc(NC(=O)Cc3ccccc3)ccc2O1 | -1.4 | -43.7 | 15.3
COc1ccc(CN(C)C[C@@H]2Oc3ccc(NC(=O)Nc4ccc(C(F)(F)F)cc4)cc3CC(=O)N([C@H](C)CO)C[C@@H]2C)cc1 | -1.0 | . | -89.3
O=C(O)CCCCCCC(=O)N/N=C/c1ccc(CO)o1 | 1.3 | -13.4 | 2.2
C[C@H](CO)N1C[C@H](C)[C@H](CN(C)Cc2ccc(C(F)(F)F)cc2)Oc2c(NC(=O)C3CCCCC3)cccc2C1=O | . | 1.5 | -28.1
C[C@H](CO)N1C[C@H](C)[C@H](CN(C)Cc2ccc(Cl)c(Cl)c2)Oc2c(NC(=O)c3ccncc3)cccc2C1=O | 0.9 | 56.3* | -7.9
O=C(N/N=C/c1ccc(O)cc1O)c1ccccc1O | -10.8 | 67.0* | -127.8
COc1ccc(S(=O)(=O)Nc2ccc3c(c2)CC(=O)N([C@H](C)CO)C[C@@H](C)[C@@H](CN(C)Cc2ccc(Cl)c(Cl)c2)O3)cc1 | -0.8 | 55.2* | -12.4
O=C(N/N=C/c1cn(Cc2ccccc2)c2ccccc12)c1ccccn1 | -2.9 | -12.3 | -4.6
C[C@@H]1CCCCO[C@H](CN(C)Cc2ccc(C(=O)O)cc2)[C@H](C)CN([C@H](C)CO)C(=O)c2cc(NC(=O)C3CCCCC3)ccc2O1 | 0.0 | . | .
